Only some compounds are listed: those with a hit (about 2.6% of all), similar ones and a draw of the others.
Hsp70 activator: transcriptional activators of Hsp70. HeLa Hsp70 promoter luciferase reporter, luminescence; scaled: vehicle 0, proteasome-inhibitor control 100%. activation, % at 10 µM. 200,000 tested, 0.04% active;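 active means activation above the mean across all tested compounds plus 3 SD, cutoff set per campaign, cut at about 5.5% in these data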
HSF-1 act: increases HSF-1 driven luciferase reporter signal. NIH3T3-HGL HSF-1 luciferase reporter, MG132, 8 h; 100% = twice DMSO control signal. AID 504408. activation, % at 9 µM. 300,000 tested, 1.7% active;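 active means mean replicate activation of at least 50% with a set share of replicates each reaching 50%; inconclusive means only one of those two conditions met; inactive means mean below 50% and too few replicates reaching it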
Rad51 HR inh: Rad51 (human) homologous recombination inhibition. hRad51 DNA strand exchange, fluorescence dequenching. inhibition, % at 10 µM. 200,000 tested, 0.085% active. AID 1385;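 active means inhibition above 40% at the single screening dose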
Target sequence (Q06609 whole entry, looked up): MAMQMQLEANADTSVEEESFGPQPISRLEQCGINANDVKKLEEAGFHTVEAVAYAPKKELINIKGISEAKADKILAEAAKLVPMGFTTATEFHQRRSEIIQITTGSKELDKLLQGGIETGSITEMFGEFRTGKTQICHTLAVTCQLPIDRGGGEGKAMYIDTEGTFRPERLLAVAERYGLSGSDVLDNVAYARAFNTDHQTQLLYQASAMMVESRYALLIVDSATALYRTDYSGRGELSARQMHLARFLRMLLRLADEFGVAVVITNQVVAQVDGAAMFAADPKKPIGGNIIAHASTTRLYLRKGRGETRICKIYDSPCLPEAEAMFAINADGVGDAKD
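Material: hRad51 filaments on single-stranded DNA; Reagent: Donor/quencher-labelled 47-bp dsDNA substrate; Compound: 10 µM final, single point; Schedule: 37 °C 15-min filament assembly, 30-min compound preincubation, 15-min exchange; Technique: FRET fluorescence, excitation 485 nm, emission 520 nm; Benchmarks: control wells and blank wells on each plate.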
HSV augment: HSV replication enhancement; maximum fold increase; AID 1956; 220,000 tested, 0.005% active; HSV replication augmentation in cells, fold increase; in the data active means maximum fold increase above about 1.5; inconclusive means no clear call, values can overlap the other calls; tested in PC3 cells
HSF1 inhib: HSF1 inhibition; activity change, negative = inhibition, % at 7.5 µM (by protocol); NIH3T3-HGL HSE-luciferase, MG132-induced, luminescence 8 h; active compounds read low; 300,000 tested, 0.77% active;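 active means more than half of replicate wells show activity change below -50%, luminescence cut by over half; inconclusive means some wells, but at most half, below -50%; inactive means no replicate well below -50%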;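 further: luciferase reports HSF-1 transcriptional activity via heat shock element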
MDM2 E3 inh: Mdm2 E3 ligase (human) inhibition; Q00987; cell-based MDM2 ubiquitination luciferase reporter, 2 h; 0 = plate control, 100 = twice control, blank-subtracted; signal enhancement, % at 5 µM; 210,000 tested, 0.11% active; AID 1230;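 active means signal enhancement of 30% or more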;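 further: luminescence tracks abundance of the self-degrading MDM2-luciferase fusion protein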
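Timing – 2 h compound exposure at 37 °C · Assay system – mammalian cells stably expressing self-ubiquitinating, self-degrading MDM2 E3–luciferase fusion · Amount – 2000 cells seeded into each well · Measure – % luminescence enhancement versus blank-corrected plate control mean · Measured by – SteadyLite luminescence, 15 min reagent step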
Hits are given with their value; . = inactive; ? = inconclusive; / = no result shown; ! = not confirmed by another sample.

SMILES	Hsp70 activator	HSF-1 act	Rad51 HR inh	HSV augment	HSF1 inhib	MDM2 E3 inh
O=C(CSc1ncnc2c1nnn2Cc1ccccc1)NC1CCCCC1	/	80	/	/	.	/
C=CCn1cc(/C=N/Nc2nc3ccccc3[nH]2)c2ccccc21	.	268	/	.	.	.
CS(=O)(=O)N1CCN(C(=O)c2ccc(Cl)s2)CC1	.	.	43	.	.	.
Cc1cc(C)n(CCNC(=O)c2ccc3c(c2)OCO3)n1	/	57.6	/	/	.	/
O=C(Nc1cccc(-c2cn3ccccc3n2)c1)c1cnccn1	.	54	.	.	.	.
C/C(=N/NC(=O)c1cccs1)c1ccco1	.	55.6	.	.	.	.
CC(=O)c1cccc(NC(=O)CN2C(=S)NC(C)(C)CC2C)c1 (configuration not stated)	.	.	.	.	-62	.
CS(=O)(=O)Nc1ccc(C(=O)NCCSc2ccc(Cl)cc2)cc1	/	.	/	/	.	/
O=C(O)C1CCC(NSc2ccccc2[N+](=O)[O-])CC1 (configuration not stated)	/	.	.	.	.	.
Cc1ccc(N(CC2=NCCN2)c2cccc(O)c2)cc1	.	.	.	.	-72!	.
CC(C)(C)[C@H]1C=C(C(=O)O)O[C@@H](OCc2ccc(CO)cc2)C1	/	.	.	.	.	/
C/C(CC(=O)Nc1ccccc1C(F)(F)F)=N\NC(=O)c1cnccn1	/	.	/	/	-84.3	/
Cc1ccc(N2C(=O)N(CC(=O)NCc3ccc(Cl)cc3)C(=O)C2C)cc1 (configuration not stated)	.	.	.	.	.	.
COc1ccc(CC(=O)Nc2ccc(N(C)C)c3ccccc23)cc1	/	.	/	/	.	/
Cc1ccc(-c2ccc(/C=C/C(=O)c3ccccc3)o2)cc1	.	76	/	.	.	.
Cc1cccc(C2c3[nH]c4ccccc4c3CCN2Cc2cnn(-c3ccc(F)cc3)c2)n1 (configuration not stated)	.	56	.	.	.	.
COc1ccc(C(c2c(C)n(C)n(-c3ccccc3)c2=O)c2c(C)n(C)n(-c3ccccc3)c2=O)cc1OC	/	.	/	/	.	/
CCN(CC)S(=O)(=O)c1ccc(C)c(NC(=O)CNc2cccc(S(=O)(=O)N3CCOCC3)c2)c1	/	.	/	/	.	/
O=C(NCc1ccc(Cl)cc1)C1CCN(S(=O)(=O)c2cccnc2)CC1	/	.	/	/	.	/
Cn1ccnc1SCC(=O)N(C1CCCCC1)C1CCCCC1	.	.	.	.	-68.3	.
Cc1csc(NC(=O)c2cccc(S(=O)(=O)N3CCCCC3)c2)n1	.	.	.	.	.	.
OCC(O)/C=N/Nc1nc(N2CCCCC2)nc(N2CCCCC2)n1 (configuration not stated)	.	.	.	.	.	.
O=c1c2c3c(sc2nc(NCCO)n1Cc1ccco1)CCCCC3	.	.	.	.	-56.7	.
CCN(CC)c1ccc(CNc2nc3ccccc3n2CCN2CCOCC2)cc1	.	.	.	.	-60	.
Cc1[nH]n(-c2ccccc2)c(=O)c1C=NCc1ccncc1	/	.	/	.	.	.
SMILES	Hsp70 activator	HSF-1 act	Rad51 HR inh	HSV augment	HSF1 inhib	MDM2 E3 inh
Cc1nc2scc(-c3ccc(C(C)(C)C)cc3)c2c(=O)n1N	.	.	.	.	.	.
O=C(Nc1ccc2c(c1)OCO2)C1CCN(C(=O)c2ccc(Br)cc2)CC1	.	.	40.7	.	.	.
Cc1[nH]n(-c2ccccc2)c(=O)c1C(C[N+](=O)[O-])c1ccc(F)cc1 (configuration not stated)	.	281.7	.	.	.	.
COc1ccc(S(=O)(=O)N2CCC(C(=O)Nc3nccs3)CC2)cc1	/	.	/	/	.	/
COc1cccc([C@@H]2Oc3ccc(Br)cc3C(=O)[C@H]2OC(=O)NC2CCCC2)c1	.	/	.	.	/	/
Cc1nc(NC(C)C)c2cnn(CCc3ccccc3)c2n1	.	54	.	.	.	.
Nc1nonc1-n1nnc(C(=O)N/N=C/c2ccc(O)cc2)c1COc1ccc(F)cc1	/	.	.	.	.	/
Nn1cnnc1N/N=C/c1ccc(F)cc1	/	55.1	/	/	.	/
Cc1nc2sc3c(c2c(=O)n1N)CCC3	.	.	.	.	.	.
